Our source for the IC50, half-life and inhibition values is ChEMBL document CHEMBL3864143, “Design, synthesis and biological evaluation of novel non-covalent piperidine-containing peptidyl proteasome inhibitors” (Bioorg Med Chem, 2016).

SMILES strings stand for the structures. Calls of active or inactive are those of the source. The calls are words filed in the database; no cut-off is given here. A value given as a limit tells only on which side of the number the result lay.

For orientation: IC50 means the concentration needed to halve the response being measured. A higher IC50 goes with lower potency. As usually defined, the half-life is the time in which the quantity being followed falls by half. As a reminder, the inhibition is how much of the control response was suppressed.

Series [1] concerns the target T1, Proteasome Macropain subunit MB1 (Homo sapiens, UniProt P28074).
T1 sequence (P28074 whole entry): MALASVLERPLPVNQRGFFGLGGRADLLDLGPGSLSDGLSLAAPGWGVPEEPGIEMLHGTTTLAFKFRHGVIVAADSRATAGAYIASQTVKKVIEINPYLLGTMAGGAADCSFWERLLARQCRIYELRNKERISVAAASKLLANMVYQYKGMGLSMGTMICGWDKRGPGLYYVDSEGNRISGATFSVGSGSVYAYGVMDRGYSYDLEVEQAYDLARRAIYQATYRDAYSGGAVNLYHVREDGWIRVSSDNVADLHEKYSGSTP
The series is described as follows: Inhibition of chymotrypsin-like activity of 20S proteasome (unknown origin) using succinyl-leu-leu-val-tyr-7-amino-4-methyl coumarin as substrate after 15 mins by fluorescent spectroscopic method. An outline of the steps:
(§1)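 Purified human proteasome (25 µg/mL working stock) in 100 mM Tris-HCl pH 8.0 preincubated 15 min with compound. Suc-LLVY-AMC added (50 µM as listed), AMC release followed by fluorescence increase at ex 355/em 460 nm. IC50 by sigmoidal variable-slope fit, mean of three independent determinations.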

Series [2] has as its target T1, Proteasome Macropain subunit MB1. The experiment in a line: Inhibition of chymotrypsin-like activity of human 20S proteasome preincubated for 15 mins followed by addition of Suc-Leu-Leu-Val-Tyr-AMC as substrate by fluorescence analysis. An outline of the steps: as §1
A short description of series [3]: Half life in mouse plasma at 2 uM by LC-MS/MS analysis. Type of series: ADME, cell-free. An outline of the steps: (§2)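 Sodium-heparin mouse plasma or blood, pre-warmed to 37°C, spiked to 2 µM final from a 0.02 mM dosing solution in 0.05 M sodium phosphate with 0.5% BSA; duplicates held at 37°C. Time points quenched with acetonitrile, supernatant diluted 1:1 in water for LC-MS/MS. Percent remaining from analyte/internal-standard peak-area ratio versus time 0; T1/2 from single-phase exponential decay fit.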

The target in series [4] is T2, Proteasome subunit beta type-5 (Mus musculus) (UniProt O55234).
T2 sequence (whole entry): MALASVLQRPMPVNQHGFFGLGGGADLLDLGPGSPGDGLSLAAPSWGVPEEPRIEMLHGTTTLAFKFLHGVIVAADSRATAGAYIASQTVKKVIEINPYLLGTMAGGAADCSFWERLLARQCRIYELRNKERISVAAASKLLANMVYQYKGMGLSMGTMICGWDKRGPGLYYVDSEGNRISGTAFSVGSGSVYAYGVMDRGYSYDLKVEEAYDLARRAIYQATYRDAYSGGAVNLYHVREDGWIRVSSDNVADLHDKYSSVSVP
The experiment in a line: Inhibition of chymotrypsin-like activity of 20S proteasome in mouse blood at 0.5 to 12.5 uM preincubated for 40 mins followed by addition of Suc-Leu-Leu-Val-Tyr-AMC as substrate relative to control. Type of series: tissue-based. The method, boiled down:
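Whole blood from normal mice incubated 40 min with compound (compound:serum 1:50 by volume), centrifuged, cells lysed in 5 mM EDTA pH 8.0 at 4°C for 60 min. Lysate protein (Bradford, 100 µg) assayed in 20 mM HEPES pH 8.0, 0.5 mM EDTA, 0.05% SDS, 1% DMSO with 50 µM Suc-LLVY-AMC; fluorescence at ex 355/em 460 nm.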

The nature of series [5]: Antiproliferative activity against human RPMI8226 cells measured after 72 hrs by MTS assay. As to conditions: RPMI-8226, 72 h. It is filed as functional, cell-based. The method, boiled down: (§3)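 MM-1S seeded at 2×10^4/well and RPMI 8226 at 0.5×10^4/well, exposed to compounds for 72 h. MTS then added at 0.5 mg/mL final for 2–4 h, absorbance read at 490 nm with 690 nm background subtraction. Growth inhibition = (A_control − A_sample)/A_control; IC50 from nonlinear sigmoidal variable-slope dose-response fit.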

Series [6] is described as follows: Half life in mouse blood at 2 uM by LC-MS/MS analysis. Type of series: ADME, tissue-based. An outline of the steps:
as §2

Series [7] can be described thus: Antiproliferative activity against human MM1S cells measured after 72 hrs by MTS assay. Type of series: functional, cell-based. Conditions: MM1.S. An outline of the steps:
as §3
On the technique in general: Tetrazolium assays rely on reduction of a dye to a coloured formazan, in cell work by metabolically active cells.

In turn, `COc1ccc2c(c1)C(CC(=O)N[C@@H](CC(C)C)C(=O)N[C@H](CC(C)C)C(=O)NCc1c(F)cccc1F)CC2=O` (stereo not given in full) showed an IC50 in series [1] of 140 nM.
Regarding `O=C(Nc1cccnc1)C1CCN(C(=O)N[C@@H](CCc2ccccc2)C(=O)N[C@@H](CCc2ccccc2)C(=O)NCc2ccccc2Cl)CC1`, the concentration for half-maximal inhibition (IC50) in series [2] was 1.4 nM; in series [5] it was 13.9 nM; in series [7], 9.5 nM. The half-life at 2 µM amounted to 435 min in series [3] and 179 min in series [6]. The inhibition in series [4] is > 60%.
In the case of `O=C(Nc1ccccn1)C1CCN(C(=O)N[C@@H](CCc2ccccc2)C(=O)N[C@@H](CCc2ccccc2)C(=O)NCc2ccccc2Cl)CC1`, the concentration for half-maximal inhibition (IC50) in series [2] came out at 2.4 nM; in series [5], 24.7 nM; in series [7], 22.2 nM. For the same compound, in series [4], the inhibition was > 60%.
Turning to `CC(C)C[C@H](NC(=O)[C@H](CCc1ccccc1)NC(=O)CN1CCOCC1)C(=O)N[C@@H](Cc1ccccc1)C(=O)N[C@@H](CC(C)C)C(=O)[C@@]1(C)CO1` [CARFILZOMIB], the inhibition result in series [4] was “Active”. Also, the results for the IC50 in series [5] and in series [7] were 13.2 nM and 1.5 nM, respectively.
For the compound `O=C(NC1CCN(C(=O)N[C@@H](CCc2ccccc2)C(=O)N[C@@H](CCc2ccccc2)C(=O)NCc2ccccc2Cl)CC1)c1cnccn1`, the IC50 in series [2] was determined as 23.7 nM.
For `O=C(Nc1cnccn1)C1CCN(C(=O)N[C@@H](CCc2ccccc2)C(=O)N[C@@H](CCc2ccccc2)C(=O)NCc2ccccc2Cl)CC1`, the results for the IC50 in series [2], in series [5] and in series [7] were 14.7 nM, 196 nM and 135 nM, respectively.
In series [2], `O=C(NC1CCN(C(=O)N[C@@H](Cc2ccccc2)C(=O)N[C@@H](CCc2ccccc2)C(=O)NCc2ccccc2Cl)CC1)c1cnccn1` showed an IC50 of 344 nM.
`C[C@H](NC(=O)N1CCC(NC(=O)c2cnccn2)CC1)C(=O)N[C@@H](CCc1ccccc1)C(=O)NCc1ccccc1Cl` had an IC50 in series [2] of 670 nM.
With `O=C(Nc1nccs1)C1CCN(C(=O)N[C@@H](CCc2ccccc2)C(=O)N[C@@H](CCc2ccccc2)C(=O)NCc2ccccc2Cl)CC1`, the IC50 in series [2] turned out to be 4.3 nM; in series [5], 29.5 nM; in series [7], 32.5 nM. In addition, in series [4], the inhibition was > 60%.
Take `O=C(Nc1cnccn1)C1CCN(C(=O)N[C@@H](Cc2ccccc2)C(=O)N[C@@H](CCc2ccccc2)C(=O)NCc2ccccc2Cl)CC1`: the IC50 in series [2] turned out to be 153 nM.
For `O=C(Nc1ccc(F)cc1)C1CCN(C(=O)N[C@@H](CCc2ccccc2)C(=O)N[C@@H](CCc2ccccc2)C(=O)NCc2ccccc2Cl)CC1`, the IC50 was 16.9 nM in series [2], 94.3 nM in series [5] and 107 nM in series [7].
For the compound `CC(C)C[C@H](NC(=O)N1CCC(NC(=O)c2cnccn2)CC1)C(=O)N[C@@H](CCc1ccccc1)C(=O)NCc1ccccc1Cl`, in series [2], inhibition was half-maximal at 45.7 nM (IC50).
For the compound `CC(C)C[C@H](NC(=O)N1CCC(C(=O)Nc2cnccn2)CC1)C(=O)N[C@@H](CCc1ccccc1)C(=O)NCc1ccccc1Cl`, the concentration for half-maximal inhibition (IC50) in series [2] came to 16.6 nM; in series [5], 371 nM; in series [7], 261 nM.
In the case of `C[C@H](NC(=O)N1CCC(C(=O)Nc2cnccn2)CC1)C(=O)N[C@@H](CCc1ccccc1)C(=O)NCc1ccccc1Cl`, in series [2], the midpoint of inhibition, the IC50, lay at 601 nM.
Take `COc1ccc(NC(=O)C2CCN(C(=O)N[C@@H](CCc3ccccc3)C(=O)N[C@@H](CCc3ccccc3)C(=O)NCc3ccccc3Cl)CC2)cc1`: the IC50 in series [2] is 15.7 nM; in series [5], 84.6 nM; in series [7] it was 92.9 nM.
Turning to `O=C(Nc1ccccc1)C1CCN(C(=O)N[C@@H](CCc2ccccc2)C(=O)N[C@@H](CCc2ccccc2)C(=O)NCc2ccccc2Cl)CC1`, the IC50 stood at 3 nM in series [2], 18.5 nM in series [5] and 20.2 nM in series [7]. In series [4], the inhibition is > 60%.
